Measurements taken from ChEMBL document CHEMBL1156416, “Influence of high mutation rates on the mechanisms and dynamics of in vitro and in vivo resistance development to single or combined antipseudomonal agents” (Antimicrob Agents Chemother, 2007).
≈ marks a conversion by molar mass, not a printed value. Calls of active or inactive are those of the source. No cut-off for these calls is given here.

What was measured:
Pseudomonas aeruginosa [1] = assay: Antibacterial activity against Pseudomonas aeruginosa PAO1 by Etest; format: functional
In short: (§1)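 Etest strips were applied on Mueller-Hinton agar following the manufacturer's recommendations. For PAOΔmutS, the MIC read was that of the main population, ignoring resistant colonies growing within the inhibition ellipse.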

Pseudomonas aeruginosa [2] = assay: Antibacterial activity against Pseudomonas aeruginosa PAOdeltamutS by Etest; format: functional; in short: as §1
Mus musculus [3] = assay: fCmax in Pseudomonas aeruginosa PAO1 infected C57BL/6J mouse at 70 mg/kg, ip administered every 3 hrs; format: ADME, organism-based; parameters: dose 70 mg/kg, route intraperitoneal; conditions: in vivo
[4] = Half life of free unbound fraction in Pseudomonas aeruginosa PAO1 infected C57BL/6J mouse at 70 mg/kg, ip administered every 3 hrs; format: ADME, organism-based; parameters: dose 70 mg/kg, route intraperitoneal; conditions: in vivo, read-out: t1/2 unbound fraction (converted)
Mus musculus [5] = assay: fAUC (0 to 24 hrs) in Pseudomonas aeruginosa PAO1 infected C57BL/6J mouse at 70 mg/kg, ip administered every 3 hrs; format: ADME, organism-based; parameters: dose 70 mg/kg, route intraperitoneal; conditions: in vivo
[6] = fAUC (0 to 24 hrs)/MIC ratio in Pseudomonas aeruginosa PAO1 infected C57BL/6J mouse at 70 mg/kg, ip administered every 3 hrs; format: functional; conditions: route intraperitoneal
[7] = fAUC (0 to 24 hrs)/MIC ratio in Pseudomonas aeruginosa PAOdeltamutS infected C57BL/6J mouse at 70 mg/kg, ip administered every 3 hrs; format: functional; conditions: route intraperitoneal
[8] = fCmax/MIC ratio in Pseudomonas aeruginosa PAO1 infected C57BL/6J mouse at 70 mg/kg, ip administered every 3 hrs; format: functional; conditions: route intraperitoneal
[9] = fCmax/MIC ratio in Pseudomonas aeruginosa PAOdeltamutS infected C57BL/6J mouse at 70 mg/kg, ip administered every 3 hrs; format: functional; conditions: route intraperitoneal
Pseudomonas aeruginosa [10] = assay: f%T>MIC in Pseudomonas aeruginosa PAO1 infected C57BL/6J mouse at 70 mg/kg, ip administered every 3 hrs; format: functional; conditions: route intraperitoneal
Pseudomonas aeruginosa [11] = assay: Antibacterial activity against Pseudomonas aeruginosa PAO1 infected in C57BL/6J mouse assessed as mortality at 70 mg/kg, ip administered every 3 hrs; format: functional; conditions: route intraperitoneal
In short: (§2)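 Female C57BL/6J mice (20–25 g) were infected transtracheally under ketamine/xylazine with about 2 × 10⁴ agarose-bead-embedded cells. Beginning 24 h later, they received ceftazidime 70 mg/kg every 3 h or a sterile water placebo for 3 days. There were 30 mice per group from two independent experiments of 15. Mortality was recorded as the percentage of animals per group.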

Pseudomonas aeruginosa [12] = assay: Antibacterial activity against Pseudomonas aeruginosa PAOdeltamutS infected in C57BL/6J mouse assessed as mortality at 70 mg/kg, ip administered every 3 hrs; format: functional; conditions: route intraperitoneal; in short: as §2
Pseudomonas aeruginosa [13] = assay: Antibacterial activity against Pseudomonas aeruginosa PAO1 infected in C57BL/6J mouse assessed as lung bacterial count at 70 mg/kg, ip administered every 3 hrs; format: functional, organism-based; parameters: dose 70 mg/kg
In short: (§3)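 Female C57BL/6J mice (20–25 g) were anesthetized with ketamine/xylazine ip. They were inoculated transtracheally with about 2 × 10⁴ cells embedded in agarose beads. Ceftazidime 70 mg/kg every 3 h (or sterile water placebo) started 24 h after inoculation and ran for 3 days, 30 mice per group in two experiments. Lungs were taken 24 h after treatment ended, homogenized in saline, diluted 1/10 serially and plated on MHA; median counts were reported.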

Pseudomonas aeruginosa [14] = assay: Antibacterial activity against Pseudomonas aeruginosa PAOdeltamutS infected in C57BL/6J mouse assessed as lung bacterial count at 70 mg/kg, ip administered every 3 hrs; format: functional, organism-based; parameters: dose 70 mg/kg; in short: as §3
Pseudomonas aeruginosa [15] = assay: Antibacterial activity against Pseudomonas aeruginosa PAO1 infected in C57BL/6J mouse assessed as mortality at 20 mg/kg, ip administered every 6 hrs; format: functional; conditions: route intraperitoneal
Pseudomonas aeruginosa [16] = assay: Antibacterial activity against Pseudomonas aeruginosa PAOdeltamutS infected in C57BL/6J mouse assessed as mortality at 20 mg/kg, ip administered every 6 hrs; format: functional; conditions: route intraperitoneal
Mus musculus [17] = assay: fCmax in Pseudomonas aeruginosa PAO1 infected C57BL/6J mouse at 10 mg/kg, ip administered every 6 hrs; format: ADME, organism-based; parameters: dose 10 mg/kg, route intraperitoneal; conditions: in vivo
[18] = Half life of free unbound fraction in Pseudomonas aeruginosa PAO1 infected C57BL/6J mouse at 10 mg/kg, ip administered every 6 hrs; format: ADME, organism-based; parameters: dose 10 mg/kg, route intraperitoneal; conditions: in vivo, read-out: t1/2 unbound fraction (converted)
Mus musculus [19] = assay: fAUC (0 to 24 hrs) in Pseudomonas aeruginosa PAO1 infected C57BL/6J mouse at 10 mg/kg, ip administered every 6 hrs; format: ADME, organism-based; parameters: dose 10 mg/kg, route intraperitoneal; conditions: in vivo
[20] = fAUC (0 to 24 hrs)/MIC ratio in Pseudomonas aeruginosa PAO1 infected C57BL/6J mouse at 10 mg/kg, ip administered every 6 hrs; format: functional; conditions: route intraperitoneal
[21] = fAUC (0 to 24 hrs)/MIC ratio in Pseudomonas aeruginosa PAOdeltamutS infected C57BL/6J mouse at 10 mg/kg, ip administered every 6 hrs; format: functional; conditions: route intraperitoneal
[22] = fCmax/MIC ratio in Pseudomonas aeruginosa PAO1 infected C57BL/6J mouse at 10 mg/kg, ip administered every 6 hrs; format: functional; conditions: route intraperitoneal
[23] = fCmax/MIC ratio in Pseudomonas aeruginosa PAOdeltamutS infected C57BL/6J mouse at 10 mg/kg, ip administered every 6 hrs; format: functional; conditions: route intraperitoneal
Pseudomonas aeruginosa [24] = assay: Antibacterial activity against Pseudomonas aeruginosa PAO1 infected in C57BL/6J mouse assessed as mortality at 10 mg/kg, ip administered every 6 hrs; format: functional; conditions: route intraperitoneal
Pseudomonas aeruginosa [25] = assay: Antibacterial activity against Pseudomonas aeruginosa PAOdeltamutS infected in C57BL/6J mouse assessed as mortality at 10 mg/kg, ip administered every 6 hrs; format: functional; conditions: route intraperitoneal
Pseudomonas aeruginosa [26] = assay: Antibacterial activity against Pseudomonas aeruginosa PAO1 infected in C57BL/6J mouse assessed as lung bacterial count at 10 mg/kg, ip administered every 6 hrs; format: functional, organism-based; parameters: dose 10 mg/kg
Pseudomonas aeruginosa [27] = assay: Antibacterial activity against Pseudomonas aeruginosa PAOdeltamutS infected in C57BL/6J mouse assessed as lung bacterial count at 10 mg/kg, ip administered every 6 hrs; format: functional, organism-based; parameters: dose 10 mg/kg

CO/N=C(\C(=O)N[C@@H]1C(=O)N2C(C(=O)[O-])=C(C[N+]3(C)CCCC3)CS[C@H]12)c1csc(N)n1
MIC (Pseudomonas aeruginosa [1]): 1 µg/mL (≈ 2.08 µM)
MIC (Pseudomonas aeruginosa [2]): 1 µg/mL (≈ 2.08 µM)

C[C@H]1[C@H](NC(=O)/C(=N\OC(C)(C)C(=O)O)c2csc(N)n2)C(=O)N1S(=O)(=O)O [AZTREONAM]
MIC (Pseudomonas aeruginosa [1]): 1.5 µg/mL (≈ 3.44 µM)
MIC (Pseudomonas aeruginosa [2]): 1.5 µg/mL (≈ 3.44 µM)

CC(C)(O/N=C(\C(=O)N[C@@H]1C(=O)N2C(C(=O)[O-])=C(C[n+]3ccccc3)CS[C@H]12)c1csc(N)n1)C(=O)O [CEFTAZIDIME]
fc max (Mus musculus [3]): 183.1 mg/L
half-life [4]: 24 min
fAUC (Mus musculus [5]): 593.6 µg·h/mL
MIC (Pseudomonas aeruginosa [1]): 1 µg/mL (≈ 1.83 µM)
fAUC/MIC [6]: 594
fAUC/MIC [7]: 594
fc max [8]: 183
fc max [9]: 183
f %t > MIC (Pseudomonas aeruginosa [10]): 54%
mortality at 70 mg/kg (Pseudomonas aeruginosa [11]): 56.7%
mortality at 70 mg/kg (Pseudomonas aeruginosa [12]): 43.3%
Activity (Pseudomonas aeruginosa [13]): Active
Activity (Pseudomonas aeruginosa [14]): Active
MIC (Pseudomonas aeruginosa [2]): 1 µg/mL (≈ 1.83 µM)

O=C(N[C@H](CO)[C@H](O)c1ccc([N+](=O)[O-])cc1)C(Cl)Cl [CHLORAMPHENICOL]
MIC (Pseudomonas aeruginosa [1]): 32 µg/mL (≈ 99 µM)
MIC (Pseudomonas aeruginosa [2]): 32 µg/mL (≈ 99 µM)

O=C(O)c1cn(C2CC2)c2cc(N3CCNCC3)c(F)cc2c1=O [CIPROFLOXACIN]
mortality at 20 mg/kg (Pseudomonas aeruginosa [15]): 26.7%
mortality at 20 mg/kg (Pseudomonas aeruginosa [16]): 26.7%
MIC (Pseudomonas aeruginosa [2]): 0.12 µg/mL (≈ 0.362 µM)

C[C@@H](O)[C@H]1C(=O)N2C(C(=O)O)=C(SCCNC=N)C[C@H]12 [IMIPENEM ANHYDROUS]
MIC (Pseudomonas aeruginosa [1]): 1.5 µg/mL (≈ 5.01 µM)
MIC (Pseudomonas aeruginosa [2]): 1.5 µg/mL (≈ 5.01 µM)

C[C@@H](O)[C@H]1C(=O)N2C(C(=O)O)=C(S[C@@H]3CN[C@H](C(=O)N(C)C)C3)[C@H](C)[C@H]12 [MEROPENEM]
MIC (Pseudomonas aeruginosa [1]): 0.5 µg/mL (≈ 1.3 µM)
MIC (Pseudomonas aeruginosa [2]): 0.75 µg/mL (≈ 1.96 µM)

CN(C)[C@@H]1C(O)=C(C(N)=O)C(=O)[C@@]2(O)C(O)=C3C(=O)c4c(O)cccc4[C@@](C)(O)[C@H]3C[C@@H]12 [TETRACYCLINE]
MIC (Pseudomonas aeruginosa [1]): 24 µg/mL (≈ 54 µM)
MIC (Pseudomonas aeruginosa [2]): 24 µg/mL (≈ 54 µM)

NC[C@H]1O[C@H](O[C@H]2[C@H](O)[C@@H](O[C@H]3O[C@H](CO)[C@@H](O)[C@H](N)[C@H]3O)[C@H](N)C[C@@H]2N)[C@H](N)C[C@@H]1O [TOBRAMYCIN]
fc max (Mus musculus [17]): 19.07 mg/L
half-life [18]: 33 min
fAUC (Mus musculus [19]): 42.96 µg·h/mL
MIC (Pseudomonas aeruginosa [1]): 1 µg/mL (≈ 2.14 µM)
fAUC/MIC [20]: 43
fAUC/MIC [21]: 43
fc max/MIC [22]: 19
fc max/MIC [23]: 19
mortality at 10 mg/kg (Pseudomonas aeruginosa [24]): 66.7%
mortality at 10 mg/kg (Pseudomonas aeruginosa [25]): 60%
f %t > MIC (Pseudomonas aeruginosa [26]): Active
f %t > MIC (Pseudomonas aeruginosa [27]): Active
MIC (Pseudomonas aeruginosa [2]): 1 µg/mL (≈ 2.14 µM)
